Assay outcomes deposited in PubChem BioAssay by several laboratories.
This is a sample that favours compounds with a hit; in the whole collection about 3.1% have one here.
Tb hexokinase: T. brucei hexokinase 1 inhibition. inhibition, % at 10 µM. recombinant TbHK1, G6PDH-coupled NADH A340. hit rate 0.11% among 220,000. AID 1430;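 active = inhibition of 50% or more in the single-dose primary screen; inactive = inhibition below 50%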
HSP90 refold inh: blocks HSP90-mediated luciferase refolding in reticulocyte lysate | Rabbit reticulocyte lysate, luciferase refolding luminescence, 3 h | inhibition, % at 5.6 µM | hit rate 0.91% among 290,000;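 active = inhibition above the screen-wide mean plus 3 SD, computed separately per campaign, cut at about 16% in these data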;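 also: 0% = DMSO wells and 100% = 60 µM geldanamycin wells; inhibitors lower the luminescence because luciferase stays unfolded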
HKDC1 inhibitor: blocks human hexokinase HKDC1 activity. inhibition, % at 20 µM. recombinant HKDC1, G6PDH/diaphorase resazurin coupled fluorescence. hit rate 0.16% among 340,000. Q2TB90. AID 493160;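 active = inhibition above about 35% when tested at 20 µM, limit read from the data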;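 also: plate controls were DMSO wells with enzyme for no effect and DMSO wells lacking enzyme for full effect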
Target sequence (Q2TB90 whole entry, looked up): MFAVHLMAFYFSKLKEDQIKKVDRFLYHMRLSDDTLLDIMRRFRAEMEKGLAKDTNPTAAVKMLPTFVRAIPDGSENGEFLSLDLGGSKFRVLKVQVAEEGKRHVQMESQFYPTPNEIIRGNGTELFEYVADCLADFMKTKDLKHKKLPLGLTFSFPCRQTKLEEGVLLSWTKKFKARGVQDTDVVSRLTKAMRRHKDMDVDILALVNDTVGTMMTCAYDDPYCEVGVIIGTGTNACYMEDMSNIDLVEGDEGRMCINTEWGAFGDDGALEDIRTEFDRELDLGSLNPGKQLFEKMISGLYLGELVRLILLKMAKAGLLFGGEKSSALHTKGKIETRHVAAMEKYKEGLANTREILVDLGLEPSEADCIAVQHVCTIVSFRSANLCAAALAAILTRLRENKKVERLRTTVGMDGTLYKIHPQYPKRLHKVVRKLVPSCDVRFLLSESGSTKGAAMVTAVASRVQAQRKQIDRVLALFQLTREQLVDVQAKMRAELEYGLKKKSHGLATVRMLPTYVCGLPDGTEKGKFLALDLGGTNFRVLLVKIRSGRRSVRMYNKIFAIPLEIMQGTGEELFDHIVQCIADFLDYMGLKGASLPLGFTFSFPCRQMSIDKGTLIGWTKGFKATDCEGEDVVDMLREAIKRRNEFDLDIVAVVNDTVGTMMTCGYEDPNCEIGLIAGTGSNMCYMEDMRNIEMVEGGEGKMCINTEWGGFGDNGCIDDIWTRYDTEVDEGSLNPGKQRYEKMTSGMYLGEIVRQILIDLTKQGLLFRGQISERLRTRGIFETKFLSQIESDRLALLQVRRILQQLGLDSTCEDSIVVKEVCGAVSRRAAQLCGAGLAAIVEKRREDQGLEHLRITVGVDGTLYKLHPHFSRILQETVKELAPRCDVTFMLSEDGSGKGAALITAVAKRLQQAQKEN
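Test system: Recombinant HKDC1 (HK5) hexokinase enzyme, produced in-house | Input: HKDC1 at 5 µg/mL | Buffer or medium: Tris pH 8.0 buffer with MgCl2, Tween-20, BSA, BME | Schedule: 90 min reaction incubation at room temperature, dark | Technique: Resazurin-to-resorufin fluorescence via G6PDH and diaphorase coupling, 525/613 nm | Controls: DMSO wells with and without enzyme mix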
HSF1 activator: increases HSF-1 driven luciferase reporter signal | NIH3T3-HGL HSF-1 luciferase reporter, MG132, 8 h; 100% = twice DMSO control signal | activation, % at 9 µM | hit rate 1.7% among 300,000;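 active = mean replicate activation of at least 50% with a set share of replicates each reaching 50%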;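 also: 0% = median of the neutral control wells and 100% = twice that signal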
HSF1 inh: HSF1 inhibition; activity change, negative = inhibition, % at 7.5 µM (by protocol); NIH3T3-HGL HSE-luciferase, MG132-induced, luminescence 8 h; hits give low values; hit rate 0.77% among 300,000; AID 2098;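 active = more than half of replicate wells show activity change below -50%, luminescence cut by over half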;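 also: luciferase reports HSF-1 transcriptional activity via heat shock element; 0% = median of DMSO wells and -100% = zero luminescence signal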
Hsp70 act: switches on Hsp70 transcription; HeLa Hsp70 promoter luciferase reporter, luminescence; scaled: vehicle 0, proteasome-inhibitor control 100%; activation, % at 10 µM; hit rate 0.04% among 200,000; AID 1203;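 active = activation above the mean across all tested compounds plus 3 SD, cutoff set per campaign, cut at about 5.5% in these data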;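 also: 100% = MG132 at 30 µM as the positive control and 0% = DMSO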
* = called active by the depositor; x = no result given.

SMILES | Tb hexokinase | HSP90 refold inh | HKDC1 inhibitor | HSF1 activator | HSF1 inh | Hsp70 act
CCOc1cc(C(c2c(C)[nH][nH]c2=O)c2c(C)[nH][nH]c2=O)cc(Br)c1OC | x | -2 | -3 | -76 | -69* | x
C=CCOc1cccc(/C=C2\C(=O)N(Cc3ccc(C)cc3)C(C)=C2C(=O)OC)c1 | 15 | 0 | 17 | 42 | 24 | 0
COc1cc(SC)ccc1C(=O)Nc1ccc(C)cc1 | 0 | 2 | -10 | 55* | 18 | 0
CCCOC1CCCN(C(=O)CCc2nnc(CCCCc3ccccc3)o2)C1 (configuration not stated) | -4 | -3 | -5 | 56* | 27 | 0
CCCc1ccc2oc(C(=O)N3CCC(O)CC3)c(C)c2c1 | x | 2 | 1 | 22 | 14 | x
Cc1c(/C(O)=C2\C(=O)C(=O)N(CCCN(C)C)C2c2ccccc2)cnn1-c1ccccc1 (configuration not stated) | -14 | 42* | -5 | x | x | 0
COc1ccc(S(=O)(=O)N(C)C2(C)CCS(=O)(=O)C2)cc1OC (configuration not stated) | x | x | 6 | -5 | -6 | x
Cc1cc(C)cc(N2C(=O)CN(Cc3ccccc3)C2=S)c1 | x | 14 | 2 | -82 | -78* | x
Cc1ccc(-c2ccc(/C=C/C(=O)c3ccccc3)o2)cc1 | 15 | -2 | -11 | 76* | 55 | 0
CC(C)NC(=O)N(O)C1N(C(C)C)C(=O)N(Cc2ccc3c(c2)OCO3)C1(C)C (configuration not stated) | 3 | 3 | -1 | -13 | -1 | x
CCSC1(SCC)N=C(N)C2(C#N)C(c3ccc(F)cc3)C12C#N (configuration not stated) | 1 | 1 | -3 | 82* | 74 | 0
Cc1ccc(C)c(Cn2nnc3c(=O)[nH]c(C4CCN(C(=O)c5cccs5)CC4)nc32)c1 | -1 | 0 | 9 | 76* | 27 | 0
CC(=O)c1ccc(NC(=O)CSc2n[nH]c(-c3cccnc3)n2)cc1 | x | 3 | 21 | -11 | 4 | x
O=C(CC1SC(=NCCc2ccccc2)N(/N=C/c2cccs2)C1=O)Nc1ccc(Cl)cc1 (configuration not stated) | -19 | -6 | -8 | 69* | 36 | 0
CC(C(=O)Nc1ccc2c(c1)OCO2)n1cnc2c1c(=O)n(C)c(=O)n2C (configuration not stated) | x | x | 1 | x | x | x
O=c1c2ccccc2cnn1Cc1n[nH]c(=S)n1-c1ccc(F)cc1 | 0 | 4 | -8 | -33 | -12 | 0
Cc1ccc(OCCCC(=O)NNC(=O)c2ccccn2)cc1 | x | x | 5 | x | x | x
N#C/C(=C\c1ccc(OCc2ccc(Cl)cc2)cc1)C(=O)Nc1cccc(C(=O)O)c1 | x | -4 | 14 | 120* | 64 | x
COC(=O)c1c(C)[nH]c(C(=O)COC(=O)CCNS(=O)(=O)c2cccc(C(F)(F)F)c2)c1C | x | x | 1 | x | x | x
c1ccc2nc3c(nc2c1)c1ccccc1n3CCN1CCOCC1 | -23 | 1 | -1 | 48 | 35 | 0
Cc1cc2nc(-c3ccc(SCC(=O)Nc4ccc(S(=O)(=O)NC5CC5)cc4)nc3)[nH]c2cc1C | -24 | -2 | 8 | 54* | 21 | 0
CCC(C)[C@H]1COCCS(=O)(=O)N1Cc1ccccc1 (some centres not stated) | x | 0 | 1 | -1 | -1 | x
COc1ccc(OC)c(-n2nnnc2SCC(=O)NCc2ccc3c(c2)OCO3)c1 | 0 | -2 | -6 | -77 | -72* | 0
CCOC(=O)c1c(NC(=O)CSc2nnc(-c3c[nH]c4ccccc34)n2C)sc2c1CCCC2 | -3 | 0 | 1 | -65 | -56* | 0
Cc1cc(C)c(OCCCCn2cnc3ccccc3c2=O)c(C)c1 | 2 | 1 | -4 | 56* | 23 | 0
O=C1NC(c2ccc(O)cc2)Nc2ccccc21 (configuration not stated) | x | -2 | -6 | 18 | 12 | x
Clc1ccc(-c2ncc3ccccn23)cc1 | -12 | -1 | -5 | 63* | 38 | 0
CCC(C(=O)OCC(=O)Nc1cc(Cl)ccc1Cl)c1ccccc1 (configuration not stated) | 0 | 0 | -5 | -74 | -66* | 0
Cc1ccc2nc(N3CCN(Cc4nnnn4Cc4ccccc4)CC3)c(C#N)cc2c1 | 4 | 2 | 1 | -69 | -62* | 0
